Activity calls are given as the source filed them. The rule behind the calls is not given here.
Key:
[1] = Inhibition of advanced glycation end product formation in phosphate buffered saline at pH 7.4 after 14 days by fluorospectrophotometry in presence of bovine serum albumin; type: physicochemical
[2] = test system: HepG2; experiment: Increase in glucose consumption in human HepG2 cells at 10 umol/L after 24 hrs by enzymatic method relative to control blank; type: functional, cell-based
Procedure, shortened: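 HepG2 cells in high-glucose DMEM with 10% FBS, grown to 80–90% confluence, switched to DMEM with 1% FBS for 12 h, then treated 24 h in the same medium. Medium glucose measured enzymatically with a kit. Consumption taken as blank-well glucose minus remaining glucose, then adjusted for cell number by MTT. Vehicle 0.1% DMSO; mean S.D., n = 3.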

[3] = target: Aldo-keto reductase family 1 member B1 (Bos taurus, UniProt P16116); experiment: Inhibition of aldose reductase from calf lense by AR assay
[4] = Induction of NO release in phosphate buffered saline of pH 7.4 at 100 uM after 1 hr by Griess assay in presence of L-cysteine; type: physicochemical; conditions: buffer, pH 7.4, 1 h
Procedure, shortened: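 Incubated 1 h at 37 °C in PBS pH 7.4 with L-cysteine. Reaction mixture treated with Griess reagent (sulfanilamide, N-naphthylethylenediamine dihydrochloride, phosphoric acid) for 10 min at room temperature, then absorbance read at 540 nm. Expressed as percent of a theoretical maximum of 1 mol NO per mol compound. Sodium nitroprusside as positive control.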

Row | SMILES | IC50 [1] | Activity [2] | IC50 [3] | Activity [4]
1 | O=c1cc(-c2ccccc2)oc2cc(O)cc(O)c12 [CHRYSIN] | 63.5 µM | inactive | 7.79 µM | –
2 | O=C(CCCCO[N+](=O)[O-])OCOc1cc(O)c2c(=O)cc(-c3ccccc3)oc2c1 | 52.5 µM | Active | 0.13 µM | 1.26%
3 | O=c1cc(-c2ccccc2)oc2cc(OCCCCCCO[N+](=O)[O-])cc(O)c12 | ≥ 300 µM | Active | 0.71 µM | 1.21%
4 | CC(=O)Oc1cc(OCCO[N+](=O)[O-])cc2oc(-c3ccccc3)cc(=O)c12 | ≥ 300 µM | – | 0.86 µM | 1.68%
5 | O=c1cc(-c2ccccc2)oc2cc(OCCCCO[N+](=O)[O-])cc(O)c12 | 75.5 µM | Active | 0.29 µM | 1.43%
6 | N=C(N)NN [PIMAGEDINE] | 826 µM | – | – | –
7 | O=C(CCCCCCO[N+](=O)[O-])OCOc1cc(O)c2c(=O)cc(-c3ccccc3)oc2c1 | 138 µM | Active | 0.21 µM | 1.38%
8 | CC(=O)Oc1cc(OCCCCCCO[N+](=O)[O-])cc2oc(-c3ccccc3)cc(=O)c12 | ≥ 300 µM | – | 0.42 µM | 1.43%
9 | O=C(CCO[N+](=O)[O-])OCOc1cc(O)c2c(=O)cc(-c3ccccc3)oc2c1 | 43.9 µM | – | 0.3 µM | 1.77%
10 | CC(=O)Oc1cc(OCCCCO[N+](=O)[O-])cc2oc(-c3ccccc3)cc(=O)c12 | ≥ 300 µM | – | 0.39 µM | 1.48%
11 | O=c1cc(-c2ccccc2)oc2cc(OCCO[N+](=O)[O-])cc(O)c12 | ≥ 300 µM | Active | 0.49 µM | 1.67%

Source: ChEMBL document CHEMBL1157783, “Synthesis, characterization and vasculoprotective effects of nitric oxide-donating derivatives of chrysin” (Bioorg Med Chem, 2010)
